Experiments:
Homo sapiens = organism: Homo sapiens; experiment: Selectivity index ratio of Ki for human 5-HT1A receptor to Ki for human 5-HT7B
[1] = molecular target: 5-hydroxytryptamine receptor 7 (Homo sapiens, UniProt P34969); experiment: Displacement of [3H]-5-CT from human 5-HT7B receptor expressed in HEK293 cells after 1 hr; type: cell-based
Procedure, shortened: (§1)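 Competition binding on membranes from HEK293 cells stably expressing human 5-HT7b or 5-HT1A. Incubation 1 h, at 37 °C for 5-HT7b and at room temperature for 5-HT1A. Non-specific binding defined with 10 µM 5-HT.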

[2] = molecular target: T1, 5-hydroxytryptamine receptor 1A (Homo sapiens, UniProt P08908); experiment: Displacement of [3H]-8-OH-DPAT from human 5-HT1A receptor expressed in HEK293 cells after 1 hr; type: cell-based; procedure, shortened: as §1
T1 sequence (P08908 whole entry): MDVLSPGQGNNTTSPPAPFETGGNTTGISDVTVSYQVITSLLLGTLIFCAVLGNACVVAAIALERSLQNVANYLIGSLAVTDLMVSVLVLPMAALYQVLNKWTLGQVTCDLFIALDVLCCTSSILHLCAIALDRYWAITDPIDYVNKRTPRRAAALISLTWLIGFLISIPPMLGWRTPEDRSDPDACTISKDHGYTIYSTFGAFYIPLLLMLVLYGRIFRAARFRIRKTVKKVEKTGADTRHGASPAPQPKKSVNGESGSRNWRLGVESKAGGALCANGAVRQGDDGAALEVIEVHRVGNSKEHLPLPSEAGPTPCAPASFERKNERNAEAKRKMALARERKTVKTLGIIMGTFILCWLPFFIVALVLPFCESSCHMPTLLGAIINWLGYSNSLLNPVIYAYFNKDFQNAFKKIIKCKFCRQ

5-hydroxytryptamine receptor 7, sequence (P34969 whole entry): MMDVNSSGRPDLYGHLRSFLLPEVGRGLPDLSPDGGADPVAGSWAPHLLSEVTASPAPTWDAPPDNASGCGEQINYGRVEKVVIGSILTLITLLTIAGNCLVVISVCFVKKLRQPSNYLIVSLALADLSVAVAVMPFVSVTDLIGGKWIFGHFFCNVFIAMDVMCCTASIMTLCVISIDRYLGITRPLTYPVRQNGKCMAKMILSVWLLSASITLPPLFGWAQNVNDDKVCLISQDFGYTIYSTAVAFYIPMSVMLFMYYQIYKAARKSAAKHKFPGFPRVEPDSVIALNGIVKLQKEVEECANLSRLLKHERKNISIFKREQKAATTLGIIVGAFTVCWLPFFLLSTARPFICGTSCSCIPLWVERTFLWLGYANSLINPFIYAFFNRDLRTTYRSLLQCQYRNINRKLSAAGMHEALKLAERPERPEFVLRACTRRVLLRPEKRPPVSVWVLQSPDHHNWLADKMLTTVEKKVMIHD

SMILES	Ratio Ki (Homo sapiens)	Ki [1] [nM]	Ki [2] [nM]
O=S(=O)(NC1CC2CCC(C1)N2CCOc1cccc(-c2ccccc2)c1)c1ccc(F)c(F)c1 (stereo not given)	4	20	74
CC(C)c1ccccc1OCCN1CC(NS(=O)(=O)c2cccc(F)c2)C1	–	–	28
O=C(NC1CCN(CCOc2ccccc2-c2ccccc2)CC1)c1cccc(Cl)c1	1	197	148
CC(C)c1cccc(OCCN2C3CCC2CC(NS(=O)(=O)c2ccc(F)c(F)c2)C3)c1 (stereo not given)	11	9	99
CC(C)Oc1ccccc1OCCN1CCC(NS(=O)(=O)c2ccc(F)cc2)CC1	–	27	197
CC(C)c1ccccc1OCCN1CC2CC1CN2S(=O)(=O)c1ccc(F)cc1 (stereo not given)	2	162	260
O=S(=O)(NC1CC2CCC(C1)N2CCOc1cccc(-c2ccccc2)c1)c1cccc(F)c1 (stereo not given)	10	12	123
O=C(Nc1cccc(Cl)c1)NC1CCN(CCOc2ccccc2-c2ccccc2)CC1	4	198	718
CC(C)c1cccc(OCCN2C3CCC2CC(NS(=O)(=O)c2cccc(Cl)c2)C3)c1 (stereo not given)	52	4	206
CC(C)(C)c1ccccc1OCCN1CCC(NS(=O)(=O)c2cccc(Cl)c2)CC1	25	74	1850
CC(C)c1ccccc1OCCN1CC(NS(=O)(=O)c2ccc(F)cc2)C1	6	7	45
CC(C)c1cccc(OCCN2C3CCC2CC(NS(=O)(=O)c2cc(F)ccc2F)C3)c1 (stereo not given)	13	4	51
O=S(=O)(NC1CCN(CCOc2ccccc2-c2ccccc2)CC1)c1cccnc1	10	53	536
O=S(=O)(NC1CC2CCC(C1)N2CCOc1cccc(-c2ccccc2)c1)c1ccc(F)cc1 (stereo not given)	12	14	170
O=S(=O)(NC1CCN(CCOc2ccccc2)CC1)c1ccc(F)cc1	–	855	1760

The remaining molecules from weak to strong by Ki [2], led by results:

Ratio Ki (Homo sapiens)	Ki [1] [nM]	Ki [2] [nM]	SMILES
–	1920	6150	CC(C)c1cccc(C(C)C)c1OCCN1CCC(NS(=O)(=O)c2ccc(F)cc2)CC1
66	84	5550	Cn1cc(S(=O)(=O)NC2CCN(CCOc3ccccc3C(C)(C)C)CC2)cn1
8	319	2670	O=S(=O)(c1cccc(Cl)c1)N1CC2CC1CN2CCOc1ccccc1-c1ccccc1 (stereo not given)
–	163	745	Cc1ccccc1OCCN1CCC(NS(=O)(=O)c2ccc(F)cc2)CC1
33	17	556	O=S(=O)(NC1CCN(CCOc2ccccc2C2CCCC2)CC1)c1cccc(Cl)c1
13	39	502	CC(C)c1ccccc1OCCN1CCC(NS(=O)(=O)c2ccc(N)cc2)CC1
–	344	463	COc1ccccc1OCCN1CCC(NS(=O)(=O)c2ccc(F)cc2)CC1
16	26	407	Nc1ccc(S(=O)(=O)NC2CCN(CCOc3ccccc3-c3ccccc3)CC2)cc1
23	16	373	O=S(=O)(NC1CCN(CCOc2ccccc2C2CCCC2)CC1)c1ccc(F)cc1
5	72	371	CC(C)c1ccccc1OCCN1CCC(NS(=O)(=O)c2cccnc2)CC1
1	285	199	CC(C)c1ccccc1OCCN1CCC(NC(=O)c2ccc(F)cc2)CC1
1	201	190	CC(C)c1ccccc1OCCN1CCC(NC(=O)Nc2ccc(F)cc2)CC1
1	40	46	Cn1cc(S(=O)(=O)NC2CN(CCOc3ccccc3-c3ccccc3)C2)cn1
1	20	23	O=S(=O)(NC1CN(CCOc2ccccc2-c2ccccc2)C1)c1cccc(Cl)c1

From ChEMBL document CHEMBL3758131, “Towards new 5-HT7 antagonists among arylsulfonamide derivatives of (aryloxy)ethyl-alkyl amines: Multiobjective based design, synthesis, and antidepressant and anxiolytic properties” (Eur J Med Chem, 2016)
